According to ChEMBL document CHEMBL4052823, “Extra Sugar on Vancomycin: New Analogues for Combating Multidrug-Resistant Staphylococcus aureus and Vancomycin-Resistant Enterococci” (J Med Chem, 2018):
Converted amounts (≈) assume the structure as drawn.

Assays:
Staphylococcus aureus [1] = assay: Antibacterial activity against vancomycin/methicillin-susceptible Staphylococcus aureus Newman […] after 24 hrs by broth microdilution method; assay type: functional
Procedure, shortened: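 Broth microdilution in cation-adjusted Mueller-Hinton II broth. […] Each well received ~10^5 CFU of exponential-phase bacteria and was incubated at 37 °C for 24 h. MIC was taken as the lowest concentration giving complete growth inhibition, interpreted per CLSI.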

Staphylococcus aureus [2] = assay: Antibacterial activity against healthcare-associated methicillin-resistant/vancomycin-intermediate Staphylococcus aureus Mu50 after 24 hrs by broth microdilution method; assay type: functional; conditions: Mu50, 24 h
Procedure, shortened: (§1)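 Broth microdilution in cation-adjusted Mueller-Hinton II broth. DMSO stocks were diluted in broth and twofold serially from 128 to 0.0625 μg/mL or lower. Each well was inoculated with ~10^5 CFU of exponential-phase bacteria and incubated at 37 °C for 24 h. MIC was the lowest concentration giving complete growth inhibition, read per CLSI. Growth controls contained broth plus DMSO.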

Staphylococcus aureus [3] = assay: Potency index, ratio of telavancin MIC90 to test compound MIC90 for vancomycin/methicillin-susceptible Staphylococcus aureus Newman […]; assay type: functional
Enterococcus faecium [4] = assay: Antibacterial activity against glycopeptide-resistant Enterococcus faecium Efm-HS-0649 vanA after 24 hrs by broth microdilution method; assay type: functional; conditions: Efm-HS-0649, 24 h; procedure, shortened: as §1
Enterococcus faecium [5] = assay: Antibacterial activity against glycopeptide-resistant Enterococcus faecium Efm-HS-06188 vanA after 24 hrs by broth microdilution method; assay type: functional; conditions: Efm-HS-06188, 24 h; procedure, shortened: as §1
Enterococcus faecium [6] = assay: Antibacterial activity against glycopeptide-resistant Enterococcus faecium Efm-HS-0847 vanM after 24 hrs by broth microdilution method; assay type: functional; conditions: Efm-HS-0847, 24 h; procedure, shortened: as §1
Enterococcus faecium [7] = assay: Antibacterial activity against glycopeptide-resistant Enterococcus faecium Efm-HS-08257 vanM after 24 hrs by broth microdilution method; assay type: functional; conditions: Efm-HS-08257, 24 h; procedure, shortened: as §1
Enterococcus faecium [8] = assay: Antibacterial activity against glycopeptide-resistant Enterococcus faecium Efm-HS-vb01 vanB after 24 hrs by broth microdilution method; assay type: functional; conditions: Efm-HS-vb01, 24 h; procedure, shortened: as §1
[9] = Half life in CD1 mouse at 5 mg/kg, iv; assay type: ADME, organism-based; conditions: in vivo
Procedure, shortened: (§2)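 Fasted male CD-1 mice (18−22 g), 5 mg/kg single dose into the tail vein, 6 per group. Blood sampled at 0.25, 0.75, 2, 4, 8 and 24 h and analysed by UPLC-MS/MS. T1/2, AUClast, AUCINF_obs, CL_obs, MRTINF_obs and VSS_obs were calculated for each animal from its time−concentration curve.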

[10] = AUClast in CD1 mouse at 5 mg/kg, iv; assay type: ADME, organism-based; set-up: dose 5 mg/kg, route intravenous, time 0 - last; conditions: in vivo; procedure, shortened: as §2
[11] = AUC (infinity) in CD1 mouse at 5 mg/kg, iv; assay type: ADME, organism-based; set-up: dose 5 mg/kg, route intravenous, time infinity; conditions: in vivo; procedure, shortened: as §2
[12] = Clearance in CD1 mouse at 5 mg/kg, iv; assay type: ADME, organism-based; conditions: in vivo; procedure, shortened: as §2
[13] = MRT (infinity) in CD1 mouse at 5 mg/kg, iv; assay type: ADME, organism-based; conditions: in vivo; procedure, shortened: as §2
[14] = Volume of distribution at steady state in CD1 mouse at 5 mg/kg, iv; assay type: ADME, organism-based; conditions: in vivo, read-out: Vdss
Procedure, shortened: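 Fasted male CD-1 mice (18−22 g), 5 mg/kg single dose into the tail vein, 6 per group. T1/2, AUClast, AUCINF_obs, CL_obs, MRTINF_obs and VSS_obs were calculated for each animal from its time−concentration curve.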

Blood = assay: Drug uptake in CD1 mouse blood at 5 mg/kg, iv; assay type: ADME, organism-based; conditions: in vivo; procedure, shortened: as §2

SMILES | MIC90 (Staphylococcus aureus [1]) [µg/mL] | MIC90 (Staphylococcus aureus [2]) [µg/mL] | Ratio (Staphylococcus aureus [3]) | MIC (Enterococcus faecium [4]) [µg/mL] | MIC (Enterococcus faecium [5]) [µg/mL] | MIC (Enterococcus faecium [6]) [µg/mL] | MIC (Enterococcus faecium [7]) [µg/mL] | MIC (Enterococcus faecium [8]) [µg/mL] | half-life [9] [h] | AUC(0-t) [10] [ng·h/mL] | AUC(0-inf) [11] [ng·h/mL] | clearance [12] [mL/min/kg] | MRT inf [13] [h] | Vd [14] [L/kg] | Drug uptake (Blood) [µg/mL]
CCCCCCCCCCN[C@@]1(C)C[C@H](O[C@H]2[C@H](Oc3c4cc5cc3Oc3ccc(cc3Cl)[C@@H](O)[C@@H](NC(=O)[C@@H](CC(C)C)NC)C(=O)N[C@@H](CC(N)=O)C(=O)N[C@H]5C(=O)N[C@H]3C(=O)N[C@H](C(=O)N[C@H](C(=O)O)c5cc(O)c(CN[C@H]6C(O)O[C@H](CO)[C@H](O)[C@@H]6O)c(O)c5-c5cc3ccc5O)[C@H](O)c3ccc(c(Cl)c3)O4)O[C@H](CO)[C@@H](O)[C@@H]2O)O[C@@H](C)[C@H]1O (some centres undefined) | 0.03 (≈ 0.0168 µM) | 0.25 (≈ 0.14 µM) | 8 - 16 | 8 (≈ 4.49 µM) | 8 (≈ 4.49 µM) | 32 (≈ 18 µM) | 16 (≈ 8.99 µM) | 0.5 (≈ 0.281 µM) |  |  |  |  |  |  | 
CN[C@H](CC(C)C)C(=O)N[C@H]1C(=O)N[C@@H](CC(N)=O)C(=O)N[C@H]2C(=O)N[C@H]3C(=O)N[C@H](C(=O)N[C@H](C(=O)O)c4cc(O)cc(O)c4-c4cc3ccc4O)[C@H](O)c3ccc(c(Cl)c3)Oc3cc2cc(c3O[C@@H]2O[C@H](CO)[C@@H](O)[C@H](O)[C@H]2O[C@H]2C[C@](C)(NCc3ccc(-c4ccc(C(F)(F)F)cc4)cc3)[C@H](O)[C@H](C)O2)Oc2ccc(cc2Cl)[C@H]1O |  |  |  |  |  |  |  |  | 6.04 | 64200 | 67500 | 1.24 | 6.83 | 0.509 | > 1
CN[C@H](CC(C)C)C(=O)N[C@H]1C(=O)N[C@@H](CC(N)=O)C(=O)N[C@H]2C(=O)N[C@H]3C(=O)N[C@H](C(=O)N[C@H](C(=O)O)c4cc(O)c(CNCCO)c(O)c4-c4cc3ccc4O)[C@H](O)c3ccc(c(Cl)c3)Oc3cc2cc(c3O[C@@H]2O[C@H](CO)[C@@H](O)[C@H](O)[C@H]2O[C@H]2C[C@](C)(NCc3ccc(OCc4cccc(-c5ccccc5)c4C)c(Cl)c3)[C@H](O)[C@H](C)O2)Oc2ccc(cc2Cl)[C@H]1O | 0.12 (≈ 0.0651 µM) | 0.5 (≈ 0.271 µM) |  | 1 (≈ 0.543 µM) | 0.5 (≈ 0.271 µM) | 2 (≈ 1.09 µM) | 1 (≈ 0.543 µM) | 1 (≈ 0.543 µM) |  |  |  |  |  |  | 
CN[C@H](CC(C)C)C(=O)N[C@H]1C(=O)N[C@@H](CC(N)=O)C(=O)N[C@H]2C(=O)N[C@H]3C(=O)N[C@H](C(=O)N[C@H](C(=O)O)c4cc(O)c(CNCCO[C@H]5O[C@H](CO)[C@@H](O)[C@H](O)[C@@H]5O)c(O)c4-c4cc3ccc4O)[C@H](O)c3ccc(c(Cl)c3)Oc3cc2cc(c3O[C@@H]2O[C@H](CO)[C@@H](O)[C@H](O)[C@H]2O[C@H]2C[C@](C)(NCc3ccc(-c4ccc(Cl)cc4)cc3)[C@H](O)[C@H](C)O2)Oc2ccc(cc2Cl)[C@H]1O | 2 (≈ 1.06 µM) | 4 (≈ 2.12 µM) |  | 0.5 (≈ 0.265 µM) | 1 (≈ 0.53 µM) | 2 (≈ 1.06 µM) | 0.12 (≈ 0.0637 µM) | 2 (≈ 1.06 µM) |  |  |  |  |  |  | 
